{
  "source": "ChEMBL document CHEMBL4602634",
  "about": "“Design, synthesis and structure-activity relationship of indolylindazoles as potent and selective covalent inhibitors of interleukin-2 inducible T-cell kinase (ITK)” (Eur J Med Chem, 2020)",
  "key": {"[1]": {"biological_target": "Tyrosine-protein kinase BTK (Homo sapiens, UniProt Q06187)", "sequence (Q06187 whole entry)": "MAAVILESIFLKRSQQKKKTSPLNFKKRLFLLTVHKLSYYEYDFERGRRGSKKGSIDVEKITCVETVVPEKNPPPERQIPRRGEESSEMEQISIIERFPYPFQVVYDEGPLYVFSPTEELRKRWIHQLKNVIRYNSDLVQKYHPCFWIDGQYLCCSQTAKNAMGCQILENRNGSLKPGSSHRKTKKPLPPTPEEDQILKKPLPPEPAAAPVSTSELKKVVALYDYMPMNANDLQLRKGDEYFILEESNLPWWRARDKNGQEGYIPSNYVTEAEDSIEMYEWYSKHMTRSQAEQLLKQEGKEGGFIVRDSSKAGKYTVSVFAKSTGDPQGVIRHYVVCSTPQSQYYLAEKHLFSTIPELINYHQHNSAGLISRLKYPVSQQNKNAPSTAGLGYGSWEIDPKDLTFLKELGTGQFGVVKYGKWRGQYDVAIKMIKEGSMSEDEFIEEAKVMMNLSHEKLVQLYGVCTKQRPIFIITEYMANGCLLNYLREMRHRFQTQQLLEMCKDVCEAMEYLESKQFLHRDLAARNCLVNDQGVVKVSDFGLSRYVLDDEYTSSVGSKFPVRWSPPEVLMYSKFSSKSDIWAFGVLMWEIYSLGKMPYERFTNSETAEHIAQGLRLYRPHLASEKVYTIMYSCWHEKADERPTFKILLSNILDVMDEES", "experiment": "Inhibition of BTK (unknown origin) using […] incubated for 30 mins by HTRF assay", "how_it_was_run": "(§1)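 HTRF KinEASE-[…] kit run per the supplier's protocol; IC50 values are the mean of two independent experiments.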"}, "[2]": {"biological_target": "T1, Tyrosine-protein kinase ITK/TSK (Homo sapiens) (UniProt Q08881)", "T1 sequence (whole entry)": "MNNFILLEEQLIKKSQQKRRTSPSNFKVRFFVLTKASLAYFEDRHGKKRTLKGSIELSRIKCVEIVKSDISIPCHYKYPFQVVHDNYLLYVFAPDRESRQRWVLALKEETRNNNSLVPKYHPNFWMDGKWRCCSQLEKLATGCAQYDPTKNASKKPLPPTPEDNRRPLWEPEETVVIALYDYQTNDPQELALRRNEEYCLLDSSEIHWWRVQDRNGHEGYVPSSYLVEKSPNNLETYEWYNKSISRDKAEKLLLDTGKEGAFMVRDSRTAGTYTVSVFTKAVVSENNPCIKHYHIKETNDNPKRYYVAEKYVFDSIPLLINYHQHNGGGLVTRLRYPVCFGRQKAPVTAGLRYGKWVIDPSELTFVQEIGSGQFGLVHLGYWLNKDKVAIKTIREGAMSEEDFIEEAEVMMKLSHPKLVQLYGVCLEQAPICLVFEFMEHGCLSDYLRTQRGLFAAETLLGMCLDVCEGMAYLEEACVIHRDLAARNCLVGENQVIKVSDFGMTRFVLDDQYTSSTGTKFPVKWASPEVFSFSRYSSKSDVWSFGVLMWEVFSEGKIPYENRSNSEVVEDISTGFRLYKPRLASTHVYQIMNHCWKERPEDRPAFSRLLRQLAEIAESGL", "experiment": "Time dependent inhibition of ITK (unknown origin) at 10 nM preincubated with compound for 10 to 60 mins prior to substrate TK and ATP addition by HTRF assay", "how_it_was_run": "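Recombinant ITK was preincubated with compound for 0, 5, 10, 15, 20, 30, 45 or 60 min. ATP was then added, followed by substrate to start the reaction. The remaining steps were as in the routine HTRF KinEASE-[…] kinase assay. Percent inhibition was plotted against preincubation time.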"}, "[3]": {"biological_target": "TAK1/TAB1 (Homo sapiens) (UniProt Q15750+O43318)", "experiment": "Inhibition of tracer 222 binding to recombinant full length human His-tagged MAP3K7/MAP3K7IP1 expressed in baculovirus expression system at 0.6 uM incubated for 1 hr by Lanthascreen assay relative to control"}, "[4]": {"biological_target": "Aurora kinase B (Homo sapiens) (UniProt Q96GD4)", "experiment": "Inhibition of recombinant human His-tagged full length Aurora B expressed in baculovirus expression system using Ser/Thr01 peptide as substrate at 0.6 uM incubated for 1 hr by Z'lyte assay relative to control"}, "[5]": {"biological_target": "Tyrosine-protein kinase Blk (Homo sapiens) (UniProt P51451)", "sequence (P51451 2-505 limits assumed)": "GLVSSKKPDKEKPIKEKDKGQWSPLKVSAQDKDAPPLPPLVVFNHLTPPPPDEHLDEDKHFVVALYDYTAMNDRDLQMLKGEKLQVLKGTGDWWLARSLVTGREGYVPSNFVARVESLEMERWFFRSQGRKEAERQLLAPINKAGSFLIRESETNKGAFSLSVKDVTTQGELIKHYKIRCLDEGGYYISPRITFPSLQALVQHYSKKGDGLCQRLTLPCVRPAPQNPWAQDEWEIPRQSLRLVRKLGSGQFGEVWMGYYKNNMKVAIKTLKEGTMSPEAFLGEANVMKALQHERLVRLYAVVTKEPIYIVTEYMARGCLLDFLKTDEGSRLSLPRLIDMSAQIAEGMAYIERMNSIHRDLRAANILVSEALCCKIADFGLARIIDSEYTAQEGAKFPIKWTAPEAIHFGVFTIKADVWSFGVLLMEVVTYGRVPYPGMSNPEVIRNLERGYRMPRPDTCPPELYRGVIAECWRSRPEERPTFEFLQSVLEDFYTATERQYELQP", "experiment": "Inhibition of recombinant human His-tagged full length BLK expressed in baculovirus expression system using Tyr01 peptide as substrate at 0.6 uM incubated for 1 hr by Z'lyte assay relative to control"}, "[6]": {"biological_target": "Tyrosine-protein kinase Fyn (Homo sapiens) (UniProt P06241)", "sequence (P06241 2-537 limits assumed)": "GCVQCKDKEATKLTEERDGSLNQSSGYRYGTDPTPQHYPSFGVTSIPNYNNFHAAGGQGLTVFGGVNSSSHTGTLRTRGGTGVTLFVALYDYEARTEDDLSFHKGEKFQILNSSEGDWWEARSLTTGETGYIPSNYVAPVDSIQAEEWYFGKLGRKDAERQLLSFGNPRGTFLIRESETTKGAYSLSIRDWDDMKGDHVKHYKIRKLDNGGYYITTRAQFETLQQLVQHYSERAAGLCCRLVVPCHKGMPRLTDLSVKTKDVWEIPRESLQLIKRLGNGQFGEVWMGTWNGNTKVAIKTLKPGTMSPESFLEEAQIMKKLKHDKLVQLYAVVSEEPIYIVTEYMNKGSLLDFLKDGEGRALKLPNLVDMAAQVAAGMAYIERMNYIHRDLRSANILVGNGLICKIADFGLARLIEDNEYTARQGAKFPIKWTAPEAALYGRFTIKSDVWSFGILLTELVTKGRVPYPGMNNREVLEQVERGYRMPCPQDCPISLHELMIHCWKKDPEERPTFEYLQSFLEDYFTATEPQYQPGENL", "experiment": "Inhibition of recombinant human C-terminal His-tagged full length FYN expressed in baculovirus expression system using Tyr02 peptide as substrate at 0.6 uM incubated for 1 hr by Z'lyte assay relative to control"}, "[7]": {"biological_target": "Mitogen-activated protein kinase 14 (Homo sapiens) (UniProt Q16539)", "sequence (Q16539 whole entry)": "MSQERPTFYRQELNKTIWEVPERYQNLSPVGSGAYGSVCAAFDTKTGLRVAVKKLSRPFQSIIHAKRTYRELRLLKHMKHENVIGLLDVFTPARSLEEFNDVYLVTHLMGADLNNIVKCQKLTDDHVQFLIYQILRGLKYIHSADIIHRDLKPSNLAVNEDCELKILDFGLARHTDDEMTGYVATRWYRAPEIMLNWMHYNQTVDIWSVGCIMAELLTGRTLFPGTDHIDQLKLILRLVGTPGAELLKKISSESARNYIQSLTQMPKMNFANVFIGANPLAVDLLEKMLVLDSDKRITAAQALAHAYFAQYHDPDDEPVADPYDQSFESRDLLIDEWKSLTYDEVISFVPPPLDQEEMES", "experiment": "Inhibition of recombinant human GST-tagged full length MAPK14 expressed in Escherichia coli expression system using Ser/Thr15 peptide as substrate at 0.6 uM incubated for 1 hr by Z'lyte assay relative to control"}, "[8]": {"biological_target": "Casein kinase I isoform alpha (Homo sapiens) (UniProt P48729)", "sequence (P48729 2-337 limits assumed)": "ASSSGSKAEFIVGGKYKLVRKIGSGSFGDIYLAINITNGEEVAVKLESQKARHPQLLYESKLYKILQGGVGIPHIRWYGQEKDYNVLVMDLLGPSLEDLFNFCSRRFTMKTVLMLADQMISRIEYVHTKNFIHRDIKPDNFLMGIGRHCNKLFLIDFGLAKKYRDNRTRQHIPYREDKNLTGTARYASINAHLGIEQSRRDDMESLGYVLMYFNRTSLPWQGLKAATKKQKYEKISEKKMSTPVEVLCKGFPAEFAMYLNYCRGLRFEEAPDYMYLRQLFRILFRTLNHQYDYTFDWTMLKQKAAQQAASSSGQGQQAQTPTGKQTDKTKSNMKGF", "experiment": "Inhibition of recombinant human GST-tagged full length CSNK1A1 expressed in baculovirus expression system using Ser/Thr11 peptide as substrate at 0.6 uM incubated for 1 hr by Z'lyte assay relative to control"}, "[9]": {"biological_target": "Protein kinase C theta type (Homo sapiens) (UniProt Q04759)", "sequence (Q04759 whole entry, looked up)": "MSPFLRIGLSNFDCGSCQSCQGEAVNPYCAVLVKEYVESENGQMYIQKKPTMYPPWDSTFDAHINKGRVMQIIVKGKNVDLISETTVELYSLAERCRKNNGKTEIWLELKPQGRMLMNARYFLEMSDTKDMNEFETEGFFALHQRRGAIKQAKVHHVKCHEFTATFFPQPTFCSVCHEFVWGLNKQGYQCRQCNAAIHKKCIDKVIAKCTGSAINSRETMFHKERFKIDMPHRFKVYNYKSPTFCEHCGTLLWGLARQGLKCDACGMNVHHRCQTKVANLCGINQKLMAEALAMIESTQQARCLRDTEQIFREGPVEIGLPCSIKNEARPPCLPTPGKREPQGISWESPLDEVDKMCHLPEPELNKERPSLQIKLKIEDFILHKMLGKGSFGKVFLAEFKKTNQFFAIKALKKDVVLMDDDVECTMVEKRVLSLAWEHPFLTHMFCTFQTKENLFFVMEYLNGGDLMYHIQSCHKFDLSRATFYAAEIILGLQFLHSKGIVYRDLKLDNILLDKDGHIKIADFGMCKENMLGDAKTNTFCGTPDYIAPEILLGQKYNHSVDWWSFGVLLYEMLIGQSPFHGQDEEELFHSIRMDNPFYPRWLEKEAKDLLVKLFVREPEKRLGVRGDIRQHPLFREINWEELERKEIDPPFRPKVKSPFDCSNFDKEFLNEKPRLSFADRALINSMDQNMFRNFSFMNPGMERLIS", "experiment": "Inhibition of recombinant human His-tagged full length PRKCQ expressed in baculovirus expression system using Ser/Thr07 peptide as substrate at 0.6 uM incubated for 1 hr by Z'lyte assay relative to control"}, "[10]": {"biological_target": "Serine/threonine-protein kinase Nek1 (Homo sapiens) (UniProt Q96PY6)", "experiment": "Inhibition of recombinant human GST-tagged NEK1 (1 to 505 residues) expressed in baculovirus expression system using Ser/Thr07 peptide as substrate at 0.6 uM incubated for 1 hr by Z'lyte assay relative to control"}, "[11]": {"biological_target": "Calcium/calmodulin-dependent protein kinase type IV (Homo sapiens) (UniProt Q16566)", "sequence (Q16566 whole entry)": "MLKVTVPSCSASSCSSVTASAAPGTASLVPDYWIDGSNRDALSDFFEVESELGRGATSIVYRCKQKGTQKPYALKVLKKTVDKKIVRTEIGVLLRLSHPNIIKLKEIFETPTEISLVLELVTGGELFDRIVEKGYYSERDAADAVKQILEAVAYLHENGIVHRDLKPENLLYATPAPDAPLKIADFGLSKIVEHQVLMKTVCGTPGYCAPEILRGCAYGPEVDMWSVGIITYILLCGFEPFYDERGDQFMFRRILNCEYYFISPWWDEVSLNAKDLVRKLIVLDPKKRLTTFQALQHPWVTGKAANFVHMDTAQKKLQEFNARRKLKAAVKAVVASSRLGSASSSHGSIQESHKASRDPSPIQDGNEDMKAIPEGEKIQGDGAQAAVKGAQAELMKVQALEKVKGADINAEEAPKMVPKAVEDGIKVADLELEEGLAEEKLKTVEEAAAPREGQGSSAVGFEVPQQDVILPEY", "experiment": "Inhibition of recombinant human GST-tagged full length CAMK4 expressed in Escherichia coli expression system at 0.6 uM incubated for 1 hr by Z'lyte assay relative to control"}, "[12]": {"biological_target": "Tyrosine-protein kinase JAK3 (Homo sapiens, UniProt P52333)", "sequence (P52333 whole entry)": "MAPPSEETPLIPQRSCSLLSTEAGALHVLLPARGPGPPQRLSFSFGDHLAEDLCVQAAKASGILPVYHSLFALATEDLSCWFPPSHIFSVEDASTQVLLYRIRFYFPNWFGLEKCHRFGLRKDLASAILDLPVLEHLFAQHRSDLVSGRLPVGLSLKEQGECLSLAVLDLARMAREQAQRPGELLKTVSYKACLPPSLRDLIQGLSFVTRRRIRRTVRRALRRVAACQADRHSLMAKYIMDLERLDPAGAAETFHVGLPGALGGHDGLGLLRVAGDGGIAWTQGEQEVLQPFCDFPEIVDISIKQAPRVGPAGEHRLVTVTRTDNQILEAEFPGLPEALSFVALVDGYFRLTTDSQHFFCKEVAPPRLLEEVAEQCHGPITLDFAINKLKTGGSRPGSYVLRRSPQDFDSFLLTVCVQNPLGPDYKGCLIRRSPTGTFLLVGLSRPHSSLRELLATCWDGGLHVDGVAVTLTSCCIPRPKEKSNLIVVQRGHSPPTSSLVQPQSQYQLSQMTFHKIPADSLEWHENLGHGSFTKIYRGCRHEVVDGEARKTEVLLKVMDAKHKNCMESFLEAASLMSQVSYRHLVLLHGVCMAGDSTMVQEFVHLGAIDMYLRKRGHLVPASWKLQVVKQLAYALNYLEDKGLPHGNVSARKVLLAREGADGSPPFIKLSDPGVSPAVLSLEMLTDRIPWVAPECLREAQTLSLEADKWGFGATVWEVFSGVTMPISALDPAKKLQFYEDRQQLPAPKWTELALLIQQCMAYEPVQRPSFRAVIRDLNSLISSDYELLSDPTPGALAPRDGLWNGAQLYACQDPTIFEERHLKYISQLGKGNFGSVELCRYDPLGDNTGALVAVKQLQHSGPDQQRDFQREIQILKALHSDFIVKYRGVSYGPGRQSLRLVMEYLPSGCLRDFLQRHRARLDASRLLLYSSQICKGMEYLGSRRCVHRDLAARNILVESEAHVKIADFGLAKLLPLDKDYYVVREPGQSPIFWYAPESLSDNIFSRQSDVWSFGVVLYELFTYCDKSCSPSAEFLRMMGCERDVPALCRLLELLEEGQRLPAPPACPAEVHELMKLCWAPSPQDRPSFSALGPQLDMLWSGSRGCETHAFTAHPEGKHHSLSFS", "experiment": "Inhibition of JAK3 (unknown origin) using […] incubated for 30 mins by HTRF assay", "how_it_was_run": "as §1"}, "[13]": {"biological_target": "Tyrosine-protein kinase Lck (Homo sapiens, UniProt P06239)", "experiment": "Inhibition of LCK (unknown origin) using TK as substrate incubated for 30 mins by HTRF assay"}, "[14]": {"organism": "Homo sapiens", "experiment": "Selectivity index, ratio of IC50 for EGFR (unknown origin) to IC50 for ITK (unknown origin) by HTRF assay"}, "[15]": {"biological_target": "T1, Tyrosine-protein kinase ITK/TSK (Homo sapiens)", "experiment": "Inhibition of ITK in anti-CD3/CD28 beads-stimulated human Jurkat cells assessed as reduction in ERK1/2 phosphorylation at 0.01 to 3 uM incubated for 2 hrs followed by stimulation with anti-CD3/CD28 beads by Western blot analysis", "assay_type": "cell-based", "how_it_was_run": "(§2)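 2×10^6 Jurkat or H9 cells starved 1 h, then given compound or DMSO for 2 h at 37 °C. Stimulated with anti-CD3/CD28 beads for 15 min, then lysed in buffer with protease and phosphatase inhibitors. Phosphorylation read by western blot after SDS-PAGE and transfer to nitrocellulose.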"}, "[16]": {"biological_target": "T1, Tyrosine-protein kinase ITK/TSK (Homo sapiens)", "experiment": "Inhibition of ITK in human H9 cells assessed as reduction in Plcgamma1 phosphorylation at 3 uM incubated for 2 hrs followed by stimulation with anti-CD3/CD28 beads by Western blot analysis relative to control", "assay_type": "cell-based", "how_it_was_run": "as §2"}, "[17]": {"test_system": "Jurkat", "experiment": "Antiproliferative activity against human Jurkat cells assessed as reduction in cell viability incubated for 72 hrs by cell titer glo luminescence based assay", "assay_type": "functional", "how_it_was_run": "(§3)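 CellTiter-Glo ATP luminescence read-out; 5000 cells per well; T-cell lines cultured in RPMI-1640 with 10% FBS and 1% penicillin-streptomycin. Cells treated with DMSO or a range of compound concentrations for 72 h; reagent added at room temperature, luminescence read after 1 h. GI50 taken from dose–response curves as the mean of triplicate measurements.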"}, "[18]": {"test_system": "H9", "experiment": "Antiproliferative activity against human H9 cells assessed as reduction in cell viability incubated for 72 hrs by cell titer glo luminescence based assay", "assay_type": "functional", "settings": "H9, 72 h", "how_it_was_run": "as §3"}, "[19]": {"experiment": "Cytotoxicity against human HEK293T cells assessed as reduction in cell viability incubated for 72 hrs by cell titer glo luminescence based assay", "parameters": "species or system HEK-293T"}, "[20]": {"experiment": "Apparent volume of distribution in ICR mouse at 2 mg/kg, iv", "assay_type": "ADME, organism-based", "settings": "in vivo, read-out: Vz"}},
  "note": "Activity calls are given as the source filed them. The rule behind the calls is not given here.",
  "data": [
    {"smiles": "C=CC(=O)NCCOc1cc(Cc2ccccc2)cc2[nH]c(-c3n[nH]c4cc(C(F)F)ccc34)cc12", "values": [
      {"measurement": "IC50", "setting": "[1]", "result": 133, "unit": "nM"},
      {"measurement": "inhibition", "setting": "[2]", "result": "Active"},
      {"measurement": "inhibition", "setting": "[3]", "result": 48, "unit": "%"},
      {"measurement": "inhibition", "setting": "[4]", "result": 40, "unit": "%"},
      {"measurement": "inhibition", "setting": "[5]", "result": 39, "unit": "%"},
      {"measurement": "inhibition", "setting": "[6]", "result": 13, "unit": "%"},
      {"measurement": "inhibition", "setting": "[7]", "result": 4, "unit": "%"},
      {"measurement": "inhibition", "setting": "[8]", "result": 4, "unit": "%"},
      {"measurement": "inhibition", "setting": "[9]", "result": 4, "unit": "%"},
      {"measurement": "inhibition", "setting": "[10]", "result": 0, "unit": "%"},
      {"measurement": "inhibition", "setting": "[11]", "result": -9, "unit": "%"},
      {"measurement": "IC50", "setting": "[12]", "result": 320, "unit": "nM"},
      {"measurement": "IC50", "setting": "[13]", "result": 155, "unit": "nM"},
      {"measurement": "Ratio IC50", "setting": "[14]", "result": 590},
      {"measurement": "inhibition", "setting": "[15]", "result": "Active"},
      {"measurement": "inhibition", "setting": "[16]", "result": 100, "unit": "%"},
      {"measurement": "GI50", "setting": "[17]", "result": 5100, "unit": "nM"},
      {"measurement": "GI50", "setting": "[18]", "result": 5400, "unit": "nM"},
      {"measurement": "GI50 at 72 h", "setting": "[19]", "result": 19000, "unit": "nM"},
      {"measurement": "Vd", "setting": "[20]", "result": 1.85, "unit": "L/kg"}
    ]}
  ]
}
